Assay results from different studies.
Compare with care: the assays were run in different laboratories.
Target: Phosphatidylinositol 4,5-bisphosphate 3-kinase catalytic subunit gamma isoform (PIK3CG, Homo sapiens, UniProt P48736)

Compound	effect on	method	concentration	remaining binding [%]
C=CC(=O)N1CCC(C(=O)NCC(=O)N2CCN(c3nc(-c4cnc(N)nc4C(F)F)nc(N4CCOCC4)n3)CC2)CC1	binding	competition with immobilised ligand	1 µM	0.1
O=C(NCCCN1CCOCC1)c1ccc(Nc2ncc(Cl)c(-c3ccc(Cl)s3)n2)cc1	binding	competition with immobilised ligand	1 µM	100
c1cncc(-c2cccc(Nc3nccc(NC4CCCCC4)n3)c2)c1	binding	competition with immobilised ligand	10 µM	69
CN(CCCC(F)(F)F)c1nccc(-c2cnn3ncccc23)n1	binding	–	1 µM	100
O=C(Nc1cccnn1)N1CCC(=Cc2cccc(Oc3ccc(C(F)(F)F)cn3)c2)CC1	cell-free assay	competition with immobilised ligand	1 µM	100
CC1CCCN1c1nccc(-c2cnn3ncccc23)n1 (centres unmarked)	binding	–	1 µM	100
CC(C)(C)c1ccc(-c2nc(CBr)nn2-c2cccc(O)c2)cc1	cell-free assay	competition with immobilised ligand	10 µM	94
O=C(NCC1CCOCC1)c1n[nH]cc1NC(=O)c1c(F)cccc1F	binding	competition with immobilised ligand	1 µM	100
O=C(NCCCN1CCOCC1)c1ccc(Nc2nccc(-c3cc4ccccc4s3)n2)cc1	binding	competition with immobilised ligand	1 µM	20
CCCOc1ccc([C@H]2[C@H](C(=O)O)[C@@H](c3ccc4c(c3)OCO4)CN2CC(=O)Nc2c(CC)cccc2CC)cc1	cell-free assay	competition with immobilised ligand	1 µM	68
C[C@H]1CCN(c2nccc(-c3cnn4ncccc34)n2)C1	binding	–	1 µM	82
NS(=O)(=O)c1cc(NC(=O)Cc2ccccc2)ccc1Oc1cccc(Cl)c1	cell-free assay	competition with immobilised ligand	1 µM	77
CNC(=O)[C@@H]1CC[C@@H](n2c(-c3ccc4cnccc4c3)nc3ccc(C(=O)NCc4cccc(C(N)=O)c4)cc32)C1	binding	competition with immobilised ligand	1 µM	100
C[C@H](c1cccc(C#N)c1)n1cc(Cl)cc(C(N)=O)c1=N	cell-free assay	competition with immobilised ligand	1 µM	98
O=C(c1ccc(Nc2ncc(Cl)c(-c3cc4ccccc4s3)n2)cc1)N1CCC(N2CCCC2)CC1	binding	competition with immobilised ligand	1 µM	87
CN(C)c1nccc(-c2cnn3ncccc23)n1	binding	–	1 µM	76
CN1CCN(c2cnc3c(C4CCN(C(=O)c5ccc(OC(F)(F)F)cc5N)CC4)ncnc3c2)CC1	cell-free assay	competition with immobilised ligand	1 µM	95
N[C@@H]1CCN(c2nccc(-c3cnn4ncccc34)n2)C1	binding	–	1 µM	100
O=C(O)[C@@H]1[C@@H](Cn2nnc3ccccc3c2=O)CC[C@H]1C(=O)c1ccc(OCCC2CCOCC2)cc1	cell-free assay	competition with immobilised ligand	1 µM	100
CN(c1nccc(-c2cnn3ncccc23)n1)C1CC1	binding	–	1 µM	100
N#Cc1ccc(Nc2ccc3[nH]c(=O)[nH]c3c2)c(Cl)c1	cell-free assay	competition with immobilised ligand	1 µM	92
c1cnn2ncc(-c3ccnc(N4CCC45COC5)n3)c2c1	binding	–	1 µM	74
Nc1ncc2c(n1)-c1c([nH]c3ccc(C#CC4CC4)cc13)CCCC2	binding	competition with immobilised ligand	1 µM	77
